# Only some compounds are listed: those with a hit (about 2.2% of all), similar ones and a draw of the others.
# FLuc stim CS: affects firefly luciferase, flagging false hits in luciferase stimulation screens | P08659 | ATPlite luciferase biochemical, luminescence, 10 min; 0 = ATP-free wells, 1 = DMSO control | activation factor at 10 µM | 200,000 tested, under 10 active | AID 1027;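 active means luciferase activation factor, scaled between plate controls, of at least 2 with compound at 10 µM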
# Target sequence (P08659 whole entry, looked up): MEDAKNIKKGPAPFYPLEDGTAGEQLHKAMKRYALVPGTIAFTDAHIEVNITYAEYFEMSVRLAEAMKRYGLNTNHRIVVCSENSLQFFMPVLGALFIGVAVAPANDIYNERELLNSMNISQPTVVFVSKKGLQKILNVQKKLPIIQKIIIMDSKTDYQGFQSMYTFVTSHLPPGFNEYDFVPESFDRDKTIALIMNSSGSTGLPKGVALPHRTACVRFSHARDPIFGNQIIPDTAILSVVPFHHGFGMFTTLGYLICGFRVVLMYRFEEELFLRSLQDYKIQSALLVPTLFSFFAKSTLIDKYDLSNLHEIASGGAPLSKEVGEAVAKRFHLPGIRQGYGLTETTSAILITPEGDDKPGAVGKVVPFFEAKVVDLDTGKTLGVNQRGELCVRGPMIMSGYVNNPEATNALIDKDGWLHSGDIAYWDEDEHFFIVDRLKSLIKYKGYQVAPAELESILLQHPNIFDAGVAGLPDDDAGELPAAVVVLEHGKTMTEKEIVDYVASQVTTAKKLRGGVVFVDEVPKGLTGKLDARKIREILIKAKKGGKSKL
#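 Assay system – cell-free luciferase reagent · Medium – PBS-based ATP solution · Dosing – test compounds dosed from 2 mM stocks in 100% DMSO · Timing – 10 min, room temperature · Technique – light output (luminescence) · Measure – luminescence gain marking luciferase activators · Controls – No-ATP low control, compound-free enzyme-plus-ATP high control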
# FLuc inhib CS: counter-screen for luciferase assay inhibitors: firefly luciferase inhibition | ATPLite firefly luciferase biochemical luminescence, 10 min | inhibition, % at 10 µM | AID 1006 | 1.5% of 200,000 active;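 active means inhibition above about 50% when tested at 10 µM, limit read from the data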
# APP 5'UTR act: APP 5'UTR luciferase reporter activation; AID 1276; SH-SY5Y APP 5'UTR luciferase reporter, luminescence; zero percent = DMSO vehicle wells; 1% of 190,000 active; activation, % at 2 µM;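 active means activation above a set limit, based on mean plus 3 SD of controls, cut at about 140% in these data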
# NF-kB expr up: compounds increasing NF-kB expression in human neuronal cells; NF-kB reporter expression; active compounds read high; 1.6% of 190,000 active; AID 1239; fold change at 12.5 µM; in the data active means fold change above about 3.3
# PPC-1+TRAIL kill: compounds killing PPC-1 cancer cells with TRAIL present (potentiator screen, no TRAIL-free arm). PPC-1 cells + TRAIL, ATPLite viability luminescence. cell killing (% activity), % at 4 µM or 5 µM. 0.41% of 220,000 active;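 active means cell killing above 50% in the first pass at 4 µM, then a duplicate retest at 5 µM averaging 50% or more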;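 further: plate controls were cells with TRAIL plus DMSO for no effect and medium-only wells lacking cells for full effect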
# TRAIL sens C8: caspase-8 TRAIL sensitization | NB7+C8 cells + TRAIL, ATPlite viability luminescence | inhibition (viability loss, TRAIL sensitization), % at 10 µM | 1% of 360,000 active | AID 624354;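 active means compounds causing at least 50% loss of cell viability in the single-dose screen, relative to plate controls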
# Starred values were filed as active, the others as inactive; . = no result given.
SMILES,FLuc stim CS,FLuc inhib CS,APP 5'UTR act,NF-kB expr up,PPC-1+TRAIL kill,TRAIL sens C8
CC1(C)Cc2c(sc(NC(=O)C(=O)N3CCOCC3)c2C(N)=O)CO1,.,.,.,.,.,-3
Nc1nnn(-c2ccccc2)c1-c1ccccc1,.,.,.,.,.,-22
O=C1N/C(=N\N=C\c2ccc3ncccc3c2)SC1Cc1ccc(SC(F)F)cc1 (stereo unspecified),0.4,61*,-6,1.1,14,27
CNc1nc(-c2ccc3c(c2)CCN3C(=O)c2ccccc2F)cs1,0.4,65*,208*,7.5*,25,44
CC(C)Oc1ccc2ccccc2c1CNC[C@H]1O[C@@H](n2cnc(C(N)=O)n2)[C@H](O)[C@@H]1O,.,.,.,.,.,-2
O=[N+]([O-])c1ccc2nc(-c3ccccc3)n(OCc3ccc(Cl)cc3)c2c1,1,4,40,5.1*,19,14
Cc1cc(/C=N/NC(=O)COc2cccc3cccnc23)c(C)n1-c1ccc(O)cc1,0.4,57*,-11,1,14,-11
Brc1ccc(-c2cn3c(n2)SCC3)cc1,0.7,32,157*,5.2*,20,22
CN1CC(=O)N2C(c3ccc(Cl)cc3)c3[nH]c4ccccc4c3C[C@H]2C1=O (stereo partly specified),.,.,.,.,.,55*
CC(=O)Oc1cccc(/C=c2\sc3nc(-c4ccco4)nn3c2=O)c1,0.1,89*,18,0.85,8,-3
COc1cc(NC(=O)c2ccccc2)cc(OC)c1,0.7,25,137*,3.4*,15,21
Cn1c(=O)n(C)c2cc3[nH]cnc3cc21,.,.,.,.,.,-12
CCOC(=O)N1CCC(Nc2c(N3CCN(c4cc(Cl)ccc4C)CC3)c(=O)c2=O)CC1,1.1,-11,23,0.75,8,23
CC1CCN(C(=S)Nc2ccc(SC(F)F)cc2)CC1,0.3,66*,21,1.7,45,36
O=c1oc(-c2cccs2)nc2scc(-c3cccs3)c12,0.8,19,200*,1.9,0,-2
CCCCC(=O)OCc1c(-c2cccc(OC)c2)ncc2ccccc12,.,.,.,.,.,6
Cc1ccccc1OCC(=O)Nc1cccc(N(C)S(C)(=O)=O)c1,0.9,11,4,1.3,0,20
Brc1ccc2c(c1)OCCOCCOCCOCCOCCOCCO2,1.1,-6,-3,1.1,4,19
CCN1CCN(Cc2ccc(NC(=O)Nc3ccccc3)cc2)CC1,0.4,64*,98,1.3,36,36
CCCc1c(C(=O)N/N=C/C=C/c2ccccc2)nnn1-c1nonc1N,.,.,.,.,.,55*
O=C(/C=C/c1cccc(F)c1)N1CCc2ccccc21,0.4,62*,200*,0.98,43,64*
Cc1ccc(C(=O)N/N=C/c2ccc3c(c2)OCO3)o1,0.3,69*,35,2,15,36
O=C(CN1C(=O)NC2(CCCC2)C1=O)NCc1ccc(Cl)cc1,.,.,.,.,.,4
O=C(COC(=O)CCNS(=O)(=O)c1ccccc1)NNC(=O)c1ccccc1,.,.,.,.,.,-5
Cc1cccc(-c2noc(-c3csc([C@@H]4C[C@H](O)[C@@H](CO)O4)n3)n2)c1,.,.,.,.,.,51*
SMILES,FLuc stim CS,FLuc inhib CS,APP 5'UTR act,NF-kB expr up,PPC-1+TRAIL kill,TRAIL sens C8
Cc1nc2c(OCCN3C(=O)c4ccccc4C3=O)cccn2c1N(C)C(=O)CCC1CCCC1,.,.,.,.,.,6
COc1ccccc1-c1cc(C(=O)NC2CCN(C)CC2)c2ccc(Cl)c(C)c2n1,.,.,.,.,.,70*
CCOC(=O)c1c2c(n(Cc3ccccc3)c1C)C(=O)C(=O)c1ccccc1-2,.,.,.,.,.,93*
O=C(Nc1ccc([N+](=O)[O-])cc1Cl)c1cccc([N+](=O)[O-])c1,.,.,.,.,.,7
CN(C)c1ccc(-c2nc3cc(N)ccc3o2)cc1,.,.,.,.,.,83*
CC(/C=C/c1ccc(N(C)C)cc1)=N\N=C(/N)SC1CC(=O)N(c2ccc(C(=O)O)cc2)C1=O (stereo unspecified),0.3,69*,1,1.4,54*,46
COc1cc(/C=C/C(=O)OCC(=O)NCCc2ccc(S(N)(=O)=O)cc2)ccc1OCC#N,.,.,.,.,.,-5
COc1ccccc1C(=O)NNC(=O)c1cccc(F)c1,0.6,43,129,2.3,10,21
Fc1ccc(CSc2nnc(-c3cccs3)o2)cc1,1,0,24,2.2,18,4
O=C(COC(=O)c1ccc(Cl)nc1)c1ccc2c(c1)OCCO2,0.1,88*,45,1.2,20,12
Cc1nnc(NC(=O)C(C)Sc2nnc(CNC(=O)c3ccccc3F)n2C)s1 (stereo unspecified),.,.,.,.,.,-11
CCS(=O)(=O)Nc1ccc(-c2nc3cccnc3s2)cc1,0.3,67*,197*,2,27,-15
COc1ccc(N2CC(C(=O)N(CC(C)C)c3c(N)n(Cc4ccccc4)c(=O)[nH]c3=O)CC2=O)c(OC)c1 (stereo unspecified),.,.,.,.,.,6
CN1CCN(c2ccc(NC(=O)c3cc4ccccc4o3)cc2)CC1,.,.,.,.,.,29
CCCN1C=CC(=C2C(=O)c3ccccc3C2=O)C=C1,0,97*,-81,0.27,26,91*
OC[C@@H]1CN(Cc2cccc(C(F)(F)F)c2)C[C@H](n2cnc3c(NC4CC4)ncnc32)O1,.,.,.,.,.,2
Oc1ccc(Br)cc1C=Nc1ccc(Cl)cc1,1.1,-7,20,1.2,17,1
COc1ccc(C2=NN(C(=O)CCC(=O)O)C(c3ccccc3F)C2)cc1 (stereo unspecified),.,.,.,.,.,15
Cc1cc(/C=c2/sc3nc4ccccc4n3c2=O)c(C)n1-c1ccccn1,0.1,90*,-60,0.17,5,80*
Cc1ccc(/C=N/Nc2ccccn2)s1,.,.,.,.,.,1
Cc1ccnc(NC(=O)Nc2cccc(F)c2)c1,0.7,31,198*,8.6*,7,20
CC(C)(C)N1CC(C(=O)Nc2ccc(C#N)cc2)CC1=O (stereo unspecified),.,.,.,.,.,-13
COc1ccc(Cl)cc1-c1nc(SCC(=O)NC2CCS(=O)(=O)C2)n[nH]1 (stereo unspecified),.,.,.,.,.,-16
CCOc1ccc(N(C(=O)C2CCCO2)C2C=CS(=O)(=O)C2)cc1 (stereo unspecified),1.1,-6,28,1.1,29,-6
COC(=O)[C@@H](NCc1ccc(B(O)O)cc1)C(C)C,.,.,.,.,.,6
CN1CCCN(S(=O)(=O)c2cccc(Cl)c2Cl)CC1,1,-5,-18,1.2,20,-1
C=CCn1c(CNc2ccccc2)nnc1SCC(=O)N/N=C/c1ccccc1O,1,4,-14,1.4,15,31
CC(=O)c1c(C)nc(-c2ccccc2)nc1N,1,1,11,1.5,14,0
Cc1ccc(-n2nc3c(n2)/C(=N/O)CC/C3=N\O)cc1,0.3,67*,86,4.7*,11,37
CCC1CCC(NC(=O)Nc2cccc(OC)c2)CC1 (stereo unspecified),0.7,33,158*,4.5*,20,23
